The list is not random: actives were taken first. Their share in the collection is about 0.77%.
bIAP act: increases bovine intestinal alkaline phosphatase activity; purified bovine IAP, CDP-star luminescence, 30 min; active compounds read high; fold of DMSO-control signal, blank-subtracted; activation factor at 20 µM; 200,000 compounds, 0.17% hits; AID 1016;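 active = activation factor of 2 or more at 20 µM, a signal rise over negative controls twice the positive control's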
hIAP activ: human IAP activation. P09923. purified human IAP, CDP-Star luminescence, 30 min; active compounds read high; 1 = vehicle-only enzyme, 0 = enzyme-free background. activation factor at 10 µM. 330,000 compounds, 0.16% hits. AID 2524;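 active = activation factor of the enzyme at least 2-fold when tested at 20 µM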
Target sequence (P09923 whole entry, looked up): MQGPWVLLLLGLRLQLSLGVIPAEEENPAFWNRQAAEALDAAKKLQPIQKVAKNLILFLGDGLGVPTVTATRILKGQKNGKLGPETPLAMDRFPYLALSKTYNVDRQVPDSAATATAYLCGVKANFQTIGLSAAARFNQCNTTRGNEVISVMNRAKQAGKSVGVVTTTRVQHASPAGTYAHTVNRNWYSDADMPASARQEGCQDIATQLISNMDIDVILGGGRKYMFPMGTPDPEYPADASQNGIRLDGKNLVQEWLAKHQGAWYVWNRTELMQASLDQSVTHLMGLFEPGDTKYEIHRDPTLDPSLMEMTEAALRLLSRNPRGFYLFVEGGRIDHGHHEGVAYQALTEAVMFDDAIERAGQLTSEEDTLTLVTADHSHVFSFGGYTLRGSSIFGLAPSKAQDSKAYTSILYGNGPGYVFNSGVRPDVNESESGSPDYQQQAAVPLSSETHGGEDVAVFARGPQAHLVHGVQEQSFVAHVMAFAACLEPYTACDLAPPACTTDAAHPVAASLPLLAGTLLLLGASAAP
mIAP block: blocks mouse intestinal alkaline phosphatase. purified mouse IAP, CDP-Star luminescence, 30 min. inhibition, % at 10 µM. 330,000 compounds, 0.2% hits. AID 2806;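 active = inhibition of at least 40% at 10 µM in the primary screen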;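 note: plate controls were DMSO with enzyme for no effect and no enzyme wells for full effect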
hIAP block: blocks human intestinal alkaline phosphatase; P09923; purified IAP, CDP-Star luminescence, 30 min; inhibition, % at 10 µM; 330,000 compounds, 0.12% hits; AID 2544;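 active = inhibition reaching a set limit with compound at 10 µM in the primary screen, cut at about 35% in these data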;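 note: plate controls were DMSO wells with enzyme for no effect and no-enzyme buffer wells for full effect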
bIAP inh: intestinal alkaline phosphatase (bovine) inhibition; 190,000 tested, under 10 active; purified bovine IAP, CDP-star luminescence, 30 min; inhibition, % at 20 µM;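 active = over 50% inhibition of intestinal alkaline phosphatase at 20 µM in the single-dose screen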
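System: purified bovine intestinal alkaline phosphatase (IAP) enzyme; Input: IAP diluted 1/65,000,000 in the well; Measured by: CDP-star luminescence signal; Compound dosing: 20 µM single dose; Incubation: 30 min reaction at room temperature.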
mIAP act: mouse IAP activation | muIAP, CDP-Star luminescence, 30 min; active compounds read high; 1 = vehicle-only enzyme signal, 0 = enzyme-free wells | activation factor at 10 µM | 330,000 compounds, 0.24% hits;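 active = activation factor of at least 2 at 20 µM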
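Assay system: mouse IAP enzyme; reagent: chemiluminescent substrate CDP-Star; dosing: test compounds delivered from DMSO solution; schedule: 30 min at room temperature; measured by: luminescence from enzymatic CDP-Star hydrolysis; controls: DMSO-only wells and no-enzyme negative control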
mIAP inh confirm: mouse IAP inhibition confirmation; AID 434971; purified mouse IAP, CDP-Star luminescence, 30 min; shares compounds with mIAP block; 11,000 compounds, 4.7% hits; inhibition, % at 10 µM;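 active = inhibition of at least 40% at 10 µM in either of the two replicates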;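 note: plate controls were DMSO wells with enzyme for no effect and buffer wells lacking enzyme for full effect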
Numbers without * were called inactive; i = inactive; . = no result shown.

SMILES	bIAP act	hIAP activ	mIAP block	hIAP block	bIAP inh	mIAP act	mIAP inh confirm
Cc1ccc(S(=O)(=O)N2CCN(C(=O)COC(=O)CNC(=O)c3ccc(Cl)cc3Cl)CC2)cc1	.	1	-4	-2	.	1	.
COc1ccccc1NC(=S)NCCSc1ccc(C)cc1	0.9	1.2	-49	-17	6	1.5	.
CC(=O)Nc1ccc(S(=O)(=O)Nc2nc3ccccc3nc2Nc2cccc(O)c2)cc1	.	1.1	9	-12	.	0.91	.
Cc1ccc(S(=O)(=O)Nc2ccc3c(c2)CC(=O)N([C@H](C)CO)C[C@@H](C)[C@H](CN(C)S(=O)(=O)c2ccccc2)O3)cc1	.	1.1	3	-7	.	0.97	.
CCS(=O)(=O)c1nc(S(=O)(=O)c2ccc(Cl)cc2)c(N2CCC3(CC2)OCCO3)s1	.	0.93	-2	7	.	1	.
CS(=O)(=O)c1nc([N+](=O)[O-])nn1CCCc1ccccc1	.	0.97	2	2	.	0.98	.
COc1ccc(CN2C3CCCC2CC(NC(=O)Nc2ccccc2)C3)cc1 (stereo not given)	0.9	0.82	-426	18	9	5.3*	-365
Cc1ccc(N2CSC3=C(C#N)C(c4cccs4)CC(=O)N3C2)cc1 (stereo not given)	0.8	1.1	46*	-14	17	0.54	46*
CC(O)CNC(=S)Nc1ccccc1 (stereo not given)	0.9	1	1	-4	7	0.99	.
CC[C@]12c3[nH]c4ccc(Cl)cc4c3CCN1C(=O)[C@@H](CC(=O)NCCC1=CCCCC1)C[C@@H]2C(=O)N1CCN(C(=O)c2ccco2)CC1	.	.	-8	.	.	1.1	.
CC1(C2CC2)NC(=O)N(CC(=O)NCc2ccc(Cl)cc2Cl)C1=O (stereo not given)	.	1	-13	-3	.	1.1	.
O=C(Nc1ccccc1)Nc1ccccc1Br	1	1.2	-52	-16	-2	1.5	.
CCOCCn1c(C)c(C(=O)OCC)c2cc(O)c3ccccc3c21	.	1.1	6	-14	.	0.94	.
Brc1cccc(C2Nc3cccc4cccc(c34)N2)c1	.	0.78	12	22	.	0.88	.
CCN(CC)S(=O)(=O)c1ccc(C(=O)Nc2cccc(C)c2)cc1	0.9	1.1	-14	-15	11	1.1	.
Cc1ccc(C)c(CN2CCC(CNC(=O)Nc3ccc(C)c(C)c3)CC2)c1	.	1.3	-291	-27	.	3.9*	-121
CC[C@H](C)[C@@H](C(=O)NCCCCCCCCCCC(=O)N1CCN(C(=O)OC(C)(C)C)CC1)n1cc(CCCCN=C(NC(=O)OC(C)(C)C)NC(=O)OC(C)(C)C)nn1	.	0.94	-125	6	.	2.3*	-128
Cc1cc(/C=C2\SC(=S)NC2=O)c(C)[nH]1	0.9	0.73	70*	26	6	0.3	87*
O=C(Nc1ccccc1)Nc1cccc(Cl)c1	0.9	1.1	-176	-13	10	2.8*	-111
CC(=O)NCc1ccc(-c2csc(N)n2)s1	0.9	0.88	72*	12	9	0.28	77*
COc1cccc(NC(=O)NC2CCCc3ccccc32)c1 (stereo not given)	1.1	1	-184	0	-9	2.8*	-174
COc1ccccc1[C@H]1C(c2ccccc2)=NN(c2ccccc2)[C@@H]1CO	.	.	-116	.	.	2.2*	-99
COC(=O)Cn1c(C(F)(F)F)nc2ccccc21	1.1	1	0	-3	-6	1	.
CCOc1ccc(CNS(=O)(=O)c2ccc(-c3ccc(=O)[nH]n3)o2)cc1OC	.	1.2	4	-16	.	0.96	.
Cc1ccc(NC(=S)NCCC2=CCCCC2)cc1	0.9	1.1	-27	-6	12	1.3	.
SMILES	bIAP act	hIAP activ	mIAP block	hIAP block	bIAP inh	mIAP act	mIAP inh confirm
COc1cccc(/C=C2/SC(=S)N(CC(=O)NNC(=O)c3ccccc3O)C2=O)c1	.	2	25	-97	.	0.75	.
C#CCOCCOCCOCCNc1nc(N2CCN(C(=O)CCCCCCCCCCNC(=O)[C@H](CCCCN)n3cc(C[C@@H](C)CC)nn3)CC2)nc(N2CCN(C(=O)CCCCCCCCCCNC(=O)[C@H](CCCN=C(N)N)n3cc(C[C@@H](C)CC)nn3)CC2)n1	.	1.4	-100	-35	.	2	.
C/C(=N\NC(=O)c1cc(Br)ccc1O)c1cccc(NC(=O)c2ccccc2F)c1	.	0.91	8	10	.	0.92	.
NNC(=O)c1cc(O)c(O)c(O)c1	0.8	0.97	63*	3	25	0.37	71*
CCc1cc(Cn2nc(-c3ccccc3)cc2C(=O)NCc2cccc(Br)c2)on1	.	0.93	i	7	.	6.6*	-180
O=C(CSc1nc2ccccc2c(=O)[nH]1)c1ccc(O)c(O)c1	0.1	0.93	62*	7	.	0.38	72*
CCOc1cc2c(cc1OCC)C(C(=O)O)C(c1cc(Br)c(O)c(OC)c1)N(C)C2=O (stereo not given)	1.1	1	-10	-4	-8	1.1	.

Source: PubChem (Sanford-Burnham Center for Chemical Genomics)
